Compound activity: PubChem BioAssay, several laboratories
Only some compounds are listed: those with a hit (about 27% of all), similar ones and a draw of the others.
CYP2C9 inhib – blocks human cytochrome P450 2C9. P11712. CYP2C9 Supersomes, luciferin-H conversion, luminescence. inhibition, % at 5 µM. hit rate 20% among 96,000. AID 777;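 active means blocking of liver enzyme CYP2C9 beyond about 50% at 5 µM, limit read from the data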
Target sequence (P11712 whole entry, looked up): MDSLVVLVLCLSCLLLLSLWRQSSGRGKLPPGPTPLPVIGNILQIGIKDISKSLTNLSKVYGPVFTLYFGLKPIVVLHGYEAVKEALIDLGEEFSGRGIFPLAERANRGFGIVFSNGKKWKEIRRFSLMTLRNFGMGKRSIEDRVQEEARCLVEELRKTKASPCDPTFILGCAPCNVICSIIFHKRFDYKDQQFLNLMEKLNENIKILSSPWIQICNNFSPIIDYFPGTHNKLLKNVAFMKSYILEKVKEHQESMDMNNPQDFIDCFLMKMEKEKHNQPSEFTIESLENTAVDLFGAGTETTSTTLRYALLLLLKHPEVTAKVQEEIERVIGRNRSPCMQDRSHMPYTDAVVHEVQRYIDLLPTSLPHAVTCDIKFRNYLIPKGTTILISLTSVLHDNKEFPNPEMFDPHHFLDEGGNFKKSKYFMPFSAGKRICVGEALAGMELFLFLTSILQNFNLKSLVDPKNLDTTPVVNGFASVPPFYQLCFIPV
CYP2C19 inh – human CYP2C19 inhibition; P33261; CYP2C19 Supersomes, luciferin-H EGE luminescence, 30 min; inhibition, % at 5 µM; hit rate 21% among 96,000;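 active means CYP2C19 inhibition above a set limit at 5 µM in the primary screen, cut at about 50% in these data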;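 further: plate controls were negative control wells for no effect and 2.5 mM tranylcypromine positive control for full effect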
CYP2C19 act – cytochrome P450 2C19 (human) activation; activation factor at 5 µM; 96,000 tested, under 10 active; recombinant CYP2C19, luciferin-H EGE luminescence; hits give high values; 0 = fully inhibited enzyme, 1 = untreated enzyme;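 active means activation factor of at least 2 at 5 µM in the primary screen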;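 further: 0 = wells with 2.5 mM tranylcypromine and 1 = vehicle-only wells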
CYP2C9 act – activators of human CYP2C9. activation factor at 5 µM. AID 1024. recombinant CYP2C9, luciferin-H conversion, luminescence; hits give high values; factor 1 = untreated enzyme, 0 = blocked. hit rate 1.4% among 96,000;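 active means activation factor of 2 or more for CYP2C9 at a 5 µM dose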;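 further: 0 = sulfaphenazole-blocked wells and 1 = vehicle-only wells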
HIV Rev-RRE inh – HIV Rev-RRE protein-RNA interaction inhibition. hit rate 0.79% among 97,000. P05866. inhibition, % at 8 µM. Rev peptide-RRE RNA binding, FRET. AID 704;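 active means inhibition above the screen-wide mean plus 3 SD, cut at about 35% in these data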;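 further: 0% = median DMSO wells and 100% = median Neomycin B control wells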
Target sequence (P05866 whole entry, looked up): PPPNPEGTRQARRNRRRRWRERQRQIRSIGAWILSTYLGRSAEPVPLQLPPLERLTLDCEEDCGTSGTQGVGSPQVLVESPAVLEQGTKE
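Assay system: Labelled RRE RNA duplex and labelled Rev peptide | Times: 5 min preincubation and 15 min binding, 25 °C | Detection: FRET, ex 480 nm, em 540 and 671 nm | Evaluation: % inhibition of FRET ratio versus controls | Benchmarks: DMSO wells as 0% and neomycin B wells as 100% inhibition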
Cav3 T inh – inhibitors of human Cav3.2 T-type calcium channel; O95180; Cav3.2-expressing cells, Fluo-4 calcium fluorescence FDSS; hits give low values; B-score at 10 µM; hit rate 4% among 100,000; AID 449739;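 active means single-dose well whose peak fluorescence ratio is a statistical outlier from its plate by either plate-standardised score or position-corrected B-score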
An asterisk follows results filed as active.

How did COc1cc(C(=O)COC(=O)Cc2cnc3sccn23)cc(OC)c1OC do in these assays?
CYP2C9 inhib: -13; CYP2C19 inh: 9; CYP2C19 act: 0.9; CYP2C9 act: 1.1; Cav3 T inh: 0.87

What do the screens show for `COc1ccc(S(=O)(=O)C(C#N)c2nc3ccccc3nc2N2CCC(C)CC2)cc1` (stereo unspecified)?
CYP2C9 inhib: -8; CYP2C19 inh: -3; CYP2C19 act: 1; CYP2C9 act: 1.1; Cav3 T inh: -0.33

How did COc1cccc(C(=O)Nc2cc(=O)n(C)c(=O)n2C)c1 do in these assays?
Cav3 T inh: 0.47

What do the screens show for `COc1ccccc1CN1[C@@H](CC(=O)O)c2cc(F)ccc2S1(=O)=O`?
Cav3 T inh: 0.16

Results for CC1CN(c2nc3c(c(=O)[nH]c(=O)n3C)n2Cc2ccccc2F)CC(C)O1 (stereo unspecified) ?
CYP2C9 inhib: 19; CYP2C19 inh: 1; CYP2C19 act: 1; CYP2C9 act: 0.8; Cav3 T inh: 0.46

How did Cc1cc(=O)oc2cc(OCC(=O)N3CCCc4ccccc43)ccc12 do in these assays?
CYP2C9 inhib: 75*; CYP2C19 inh: 44; CYP2C19 act: 0.6; CYP2C9 act: 0.2; HIV Rev-RRE inh: 7; Cav3 T inh: -0.012

Results for CCOC(=O)c1c(NC(=O)CSc2nnc(C)c(=O)[nH]2)sc2c1CCCC2 ?
CYP2C9 inhib: 98*; CYP2C19 inh: 39; CYP2C19 act: 0.6; CYP2C9 act: 0; HIV Rev-RRE inh: 0; Cav3 T inh: -2.9

Results for O=C(CCCN1C(=O)C2CCCCN2C1=O)N1CCN(c2ccc([N+](=O)[O-])cc2)CC1 (stereo unspecified) ?
CYP2C9 inhib: 0; CYP2C19 inh: -2; CYP2C19 act: 1; CYP2C9 act: 1; HIV Rev-RRE inh: 9; Cav3 T inh: 1.7

How did CN(c1ccc(C(=O)Nc2nccs2)cc1)S(=O)(=O)c1ccccc1 do in these assays?
CYP2C9 inhib: 51*; CYP2C19 inh: 73*; CYP2C19 act: 0.3; CYP2C9 act: 0.5; HIV Rev-RRE inh: 8; Cav3 T inh: -2.1

What do the screens show for `O=C(CSc1nnc(-c2ccc(F)cc2)o1)c1ccc2c(c1)OCCO2`?
CYP2C9 inhib: 18; CYP2C19 inh: 5; CYP2C19 act: 1; CYP2C9 act: 0.8; HIV Rev-RRE inh: 1; Cav3 T inh: -0.41

Results for CCn1c(SCC(=O)Nc2cccc(OC)c2)nnc1-c1ccc(Cl)cc1 ?
CYP2C9 inhib: -6; CYP2C19 inh: 0; CYP2C19 act: 1; CYP2C9 act: 1.1; HIV Rev-RRE inh: 7; Cav3 T inh: 0.03

How did Cc1ccc(NC(=O)C2CCN(S(=O)(=O)c3cccc4cccnc34)CC2)nc1 do in these assays?
CYP2C9 inhib: -46; CYP2C19 inh: 68*; CYP2C19 act: 0.3; CYP2C9 act: 1.5; HIV Rev-RRE inh: 5; Cav3 T inh: 0.37

What do the screens show for `CCc1ccc(-n2c(SCc3c(C)noc3C)nnc2-c2ccncc2)cc1`?
CYP2C9 inhib: 58*; CYP2C19 inh: 73*; CYP2C19 act: 0.3; CYP2C9 act: 0.4; HIV Rev-RRE inh: 2; Cav3 T inh: 0.96

What do the screens show for `Cc1cc(NC(=O)COC(=O)c2ccc(S(=O)(=O)N3CCCc4ccccc43)cc2)no1`?
CYP2C9 inhib: 66*; CYP2C19 inh: 46; CYP2C19 act: 0.5; CYP2C9 act: 0.3; HIV Rev-RRE inh: 13; Cav3 T inh: 0.059

How did COCCCNC(=O)c1ccccc1NS(C)(=O)=O do in these assays?
CYP2C9 inhib: -5; CYP2C19 inh: 1; CYP2C19 act: 1; CYP2C9 act: 1.1; HIV Rev-RRE inh: 8; Cav3 T inh: 0.17

How did CSCCC(NC(=O)C1CC1)c1nc2ccccc2[nH]1 (stereo unspecified) do in these assays?
CYP2C9 inhib: 6; CYP2C19 inh: 13; CYP2C19 act: 0.9; CYP2C9 act: 0.9; HIV Rev-RRE inh: 7; Cav3 T inh: -0.071

Results for CCn1nc(C(=O)OCC(=O)c2c[nH]c3ccccc23)c2ccccc2c1=O ?
CYP2C9 inhib: 72*; CYP2C19 inh: 32; CYP2C19 act: 0.7; CYP2C9 act: 0.3; HIV Rev-RRE inh: 14; Cav3 T inh: -0.034

Results for CCn1c(-c2cc(-c3cc(OC)ccc3OC)nc3ccccc23)n[nH]c1=S ?
CYP2C9 inhib: 97*; CYP2C19 inh: 88*; CYP2C19 act: 0.1; CYP2C9 act: 0; HIV Rev-RRE inh: -8; Cav3 T inh: -0.034

Results for c1ccc(-c2nn3c(C4CCCCC4)nnc3s2)cc1 ?
CYP2C9 inhib: 38; CYP2C19 inh: 21; CYP2C19 act: 0.8; CYP2C9 act: 0.6; HIV Rev-RRE inh: 9; Cav3 T inh: -1.1

Results for CCOC(=O)c1ccc2[nH]c3c(c2c1)CCCC3C(=O)OCC (stereo unspecified) ?
CYP2C9 inhib: 82*; CYP2C19 inh: 89*; CYP2C19 act: 0.1; CYP2C9 act: 0.2; HIV Rev-RRE inh: 6; Cav3 T inh: -1.7

What do the screens show for `Cc1ccsc1C(=O)Nc1ccccc1N1CCOCC1`?
CYP2C9 inhib: -11; CYP2C19 inh: 7; CYP2C19 act: 0.9; CYP2C9 act: 1.1; HIV Rev-RRE inh: 3; Cav3 T inh: -0.034

What do the screens show for `Cc1cccc(OCc2nnc(SCC(=O)Nc3ccc(C)c(Cl)c3)o2)c1`?
CYP2C9 inhib: -2; CYP2C19 inh: -15; CYP2C19 act: 1.2; CYP2C9 act: 1; HIV Rev-RRE inh: 4; Cav3 T inh: 0.31

What do the screens show for `Cc1cc(NC(=O)C2CC(c3ccc(Cl)cc3)=NO2)no1` (stereo unspecified)?
CYP2C9 inhib: 21; CYP2C19 inh: 16; CYP2C19 act: 0.8; CYP2C9 act: 0.8; HIV Rev-RRE inh: 1; Cav3 T inh: 0.3

What do the screens show for `CN(c1ccccc1)S(=O)(=O)c1cc(C(=O)N2CCN(c3ccccn3)CC2)ccc1Cl`?
CYP2C9 inhib: 99*; CYP2C19 inh: 73*; CYP2C19 act: 0.3; CYP2C9 act: 0; HIV Rev-RRE inh: 8; Cav3 T inh: -1.3

What do the screens show for `N/C(=N\OC(=O)C(c1ccccc1)c1ccccc1)c1cccnc1`?
CYP2C9 inhib: 51*; CYP2C19 inh: 19; CYP2C19 act: 0.8; CYP2C9 act: 0.5; HIV Rev-RRE inh: 10; Cav3 T inh: 0.015

How did CCC(C)N(CCNC(=O)CC1Oc2ccc(C)cc2NC1=O)C1CCCCC1 (stereo unspecified) do in these assays?
CYP2C9 inhib: 3; CYP2C19 inh: 8; CYP2C19 act: 0.9; CYP2C9 act: 1; HIV Rev-RRE inh: -3; Cav3 T inh: 0.013

How did Cc1ccsc1C(=O)NC(C)c1ccc2c(c1)OCO2 (stereo unspecified) do in these assays?
HIV Rev-RRE inh: 6; Cav3 T inh: -0.019

Results for O=C1C(Cl)=C(NCC2CCCO2)C(=O)N1c1cccc(Cl)c1Cl (stereo unspecified) ?
CYP2C9 inhib: 46; CYP2C19 inh: 82*; CYP2C19 act: 0.2; CYP2C9 act: 0.5; HIV Rev-RRE inh: 2; Cav3 T inh: -1

How did CN(C)c1ccc(NC(=O)CSc2nc(N)c(C(=O)Nc3ccc(N(C)C)cc3)s2)cc1 do in these assays?
CYP2C9 inhib: 33; CYP2C19 inh: 28; CYP2C19 act: 0.7; CYP2C9 act: 0.7; HIV Rev-RRE inh: -4; Cav3 T inh: -0.018

Results for N#CCCN(Cc1cccnc1)C(=O)Nc1cccc(Cl)c1 ?
CYP2C9 inhib: 42; CYP2C19 inh: 94*; CYP2C19 act: 0.1; CYP2C9 act: 0.6; HIV Rev-RRE inh: 6; Cav3 T inh: -0.098
